T cruzi growth-1: blocks T. cruzi growth in NIH3T3 culture. T. cruzi beta-gal in NIH3T3, GalScreen luminescence, 90 h. inhibition, % at 8.34 µM. actives 5.9% (n = 77,000). AID 624255;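 active = mean inhibition above about 93%, with at least 55% of replicates each passing it, limit read from the data, passing the limit was not always enough; inconclusive = only one of those two conditions holds; inactive = neither condition holds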
GASC1 inh: KDM4C (human) demethylase inhibition | Q9H3R0 | AID 720574 | GST-KDM4C 2-372, H3K9me3 peptide, LANCE TR-FRET | actives 0.15% (n = 96,000) | inhibition, % at 12.5 µM;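 active = mean replicate inhibition above about 25%, with at least 55% of replicates also reaching it, limit read from the data, passing the limit was not always enough; inconclusive = only one of those two conditions met; inactive = neither condition met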
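material = GST-tagged GASC-1 (JMJD2C) catalytic fragment, aa 2-372 | amount = enzyme final amount 10 nM | medium = HEPES buffer, pH 7.5, plus ascorbate | also added = H3K9me3 peptide substrate, Fe(II), 2-oxoglutarate | dosing = single dose | times = 30 min demethylation and 1 h detection at room temperature | detection = LANCE TR-FRET | read-out basis = Fall in 671/618 emission ratio as inhibition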
IDH1 mut inh: inhibitors of human IDH1 R132H; O75874; AID 624101; actives 0.18% (n = 70,000); IDH1 R132H reductase, diaphorase/resazurin fluorescence, 60 min; inhibition, % at 10 µM; in the data active = inhibition above about 34%; inconclusive = no clear call, values can overlap the other calls; inactive = below about 11%;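 note: 0% = DMSO and 100% = no enzyme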
Target sequence (O75874 whole entry R132H): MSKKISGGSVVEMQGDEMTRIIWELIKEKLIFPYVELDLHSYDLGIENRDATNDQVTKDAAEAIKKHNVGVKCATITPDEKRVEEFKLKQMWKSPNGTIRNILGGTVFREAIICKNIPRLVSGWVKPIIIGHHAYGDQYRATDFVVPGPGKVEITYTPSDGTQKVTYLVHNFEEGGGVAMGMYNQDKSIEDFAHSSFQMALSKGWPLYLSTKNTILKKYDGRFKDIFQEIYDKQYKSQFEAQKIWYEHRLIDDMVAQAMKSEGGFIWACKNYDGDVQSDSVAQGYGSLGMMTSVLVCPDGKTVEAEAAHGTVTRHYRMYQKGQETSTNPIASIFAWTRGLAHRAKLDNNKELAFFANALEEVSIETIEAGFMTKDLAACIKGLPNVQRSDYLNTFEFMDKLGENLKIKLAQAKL
T cruzi growth-2: Trypanosoma cruzi proliferation inhibition. shares compounds with T cruzi growth-1. T. cruzi beta-gal in NIH3T3, GalScreen luminescence, 90 h. inhibition, % at 8.35 µM. actives 72% (n = 5,600). AID 651739;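 active = mean replicate inhibition above about 95% and at least 55% of replicates individually reaching it, limit read from the data; inconclusive = only one of the two criteria is met; inactive = neither criterion is met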
T cruzi growth-3: inhibitors of T. cruzi proliferation; shares compounds with T cruzi growth-1; actives 21% (n = 5,600); T. cruzi beta-gal in NIH3T3, GalScreen luminescence, 90 h; AID 651740; inhibition, % at 2.09 µM;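 active = mean inhibition above about 95%, with at least 55% of replicates also reaching it, limit read from the data; inconclusive = meets just one of the two conditions; inactive = meets neither condition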;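 note: plate controls were neutral control median for no effect and positive control median for full effect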
NIH3T3 tox: kills mouse NIH/3T3 fibroblasts | AID 651742 | NIH/3T3 viability, CellTiter-Glo ATP luminescence, 90 h | shares compounds with T cruzi growth-1 | cytotoxicity (signal decrease), % at 8.35 µM | actives 14% (n = 5,600);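 active = mean signal decrease across replicates above about 35% based on untreated-well scatter, with enough replicates individually passing, limit read from the data; inconclusive = no rule stated though some were filed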;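 note: 0% = median of neutral control wells and 100% = median of positive control wells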
3T3 cytotox 2: kills mouse NIH/3T3 fibroblasts. actives 56% (n = 5,600). NIH/3T3 viability, CellTiter-Glo ATP luminescence, 90 h. inhibition, % at 24.9 µM. AID 651744. shares compounds with T cruzi growth-1;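 active = mean loss of cell viability signal at or above a set limit, and enough replicates individually reaching it; inconclusive = meets only the mean limit or only the replicate share; inactive = meets neither condition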;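 note: 0% = median of neutral control wells and 100% = median of positive control wells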
* marks the source's active call; other numbers are inactive results. This excerpt belongs to a sample that is enriched for hits.

Screening C[C@H](CO)N1C[C@H](C)[C@@H](CN(C)C(=O)C2CCOCC2)Oc2cc(C3=CCCC3)ccc2S1(=O)=O returned T cruzi growth-1 inconclusive, GASC1 inh 0, T cruzi growth-2 67, T cruzi growth-3 6, NIH3T3 tox 20 and 3T3 cytotox 2 29*.
Screening C[C@H]1CN([C@@H](C)CO)S(=O)(=O)c2ccc(C3=CCCC3)cc2O[C@@H]1CN(C)C(=O)c1ccc(F)cc1 returned GASC1 inh 0 and IDH1 mut inh -1.
C[C@@H]1CN([C@@H](C)CO)C(=O)Cc2cc(NS(=O)(=O)c3ccc(Cl)cc3)ccc2O[C@@H]1CN(C)Cc1ccccc1 was read as T cruzi growth-1 72, GASC1 inh -1 and IDH1 mut inh 0.
Screening C[C@@H]1CCCCO[C@@H](CN(C)CC2CCCCC2)[C@H](C)CN([C@@H](C)CO)C(=O)c2cc(NC(=O)Nc3ccc(C(F)(F)F)cc3)ccc2O1 returned T cruzi growth-1 inconclusive, GASC1 inh -2, T cruzi growth-2 85, T cruzi growth-3 108*, NIH3T3 tox 117* and 3T3 cytotox 2 104*.
Screening COc1ccc(S(=O)(=O)N(C)C[C@@H]2OCCCC[C@@H](C)Oc3ccc(NC(=O)C4CCCCC4)cc3C(=O)N([C@@H](C)CO)C[C@@H]2C)cc1 returned T cruzi growth-1 99*, GASC1 inh 0, IDH1 mut inh 1, T cruzi growth-2 94, T cruzi growth-3 57, NIH3T3 tox 12 and 3T3 cytotox 2 72*.
Screening COc1cc(OC)c(O[C@@H]2O[C@H](COC(=O)c3cc(O)c(O)c(O)c3)[C@@H](O)[C@H](O)[C@H]2O)c(OC)c1 returned IDH1 mut inh 0.
For COc1c(S(=O)(=O)n2c(C)nc3ccccc32)ccc(Cl)c1Cl the results were IDH1 mut inh 0.
C[C@H]1CN([C@@H](C)CO)C(=O)c2ccccc2-c2ccccc2CO[C@H]1CN(C)C(=O)Nc1ccnc(N2CCOCC2)c1 was read as T cruzi growth-1 105*, GASC1 inh 1, T cruzi growth-2 101*, T cruzi growth-3 77, NIH3T3 tox 6 and 3T3 cytotox 2 33*.
CCCC(=O)Nc1ccc2c(c1)C(=O)N(C)[C@H]1CC[C@H](CC(=O)NCCN3CCCCC3)O[C@H]1CO2 was read as T cruzi growth-1 -22 and GASC1 inh 2.
For C[C@H]1CN([C@@H](C)CO)S(=O)(=O)c2ccc(-c3ccncc3)cc2O[C@@H]1CN(C)S(=O)(=O)c1ccccc1F the results were GASC1 inh -2 and IDH1 mut inh -2.
`C[C@@H]1CCCCO[C@H](CN(C)Cc2ccncc2)[C@@H](C)CN([C@@H](C)CO)C(=O)c2cc(NS(=O)(=O)c3cccs3)ccc2O1` gave T cruzi growth-1 9, GASC1 inh 2 and IDH1 mut inh 6.
For Cc1ccc(NC(=O)c2ccc(NCc3cccnc3)c([N+](=O)[O-])c2)cc1Cl the results were IDH1 mut inh 0.
C[C@@H]1CCCCO[C@@H](CN(C)C(=O)NC2CCCCC2)[C@H](C)CN([C@@H](C)CO)C(=O)c2cc(NC(=O)Nc3cccc4ccccc34)ccc2O1 was read as T cruzi growth-1 82, GASC1 inh -1 and IDH1 mut inh 2.
Screening C[C@H]1CN([C@@H](C)CO)C(=O)c2cc(C#Cc3cccnc3)cnc2O[C@@H]1CN(C)Cc1ccccc1 returned T cruzi growth-1 91, GASC1 inh -3 and IDH1 mut inh -1.
For C[C@H](CO)N1C[C@H](C)[C@@H](CN(C)Cc2ccc(-c3ccccc3)cc2)Oc2ccc(NC(=O)C3CC3)cc2C1=O the results were T cruzi growth-1 22, GASC1 inh -1 and IDH1 mut inh 0.
`O=S(=O)(N[C@H]1CC[C@@H](CCn2cc(-c3cccc(F)c3)nn2)O[C@H]1CO)c1ccc(Cl)cc1` gave T cruzi growth-1 111*, GASC1 inh -2, IDH1 mut inh -1, T cruzi growth-2 56, T cruzi growth-3 27, NIH3T3 tox -13 and 3T3 cytotox 2 18.
Screening C[C@H]1CN([C@@H](C)CO)C(=O)c2cccc(N(C)C)c2O[C@@H]1CN(C)Cc1ccc(Cl)c(Cl)c1 returned T cruzi growth-1 100*, GASC1 inh 0, IDH1 mut inh 2, T cruzi growth-2 108*, T cruzi growth-3 47, NIH3T3 tox 16 and 3T3 cytotox 2 103*.
For C[C@H](CO)N1C[C@H](C)[C@@H](CN(C)CC2CCCCC2)Oc2ccc(NS(=O)(=O)c3ccc(F)cc3)cc2CC1=O the results were T cruzi growth-1 107*, GASC1 inh 0, IDH1 mut inh 0, T cruzi growth-2 107*, T cruzi growth-3 89, NIH3T3 tox 33 and 3T3 cytotox 2 104*.
For C[C@H]1CN([C@@H](C)CO)C(=O)c2cc(NC(=O)Nc3cccc4ccccc34)ccc2O[C@@H]1CN(C)Cc1ccc(Cl)c(Cl)c1 the results were T cruzi growth-1 101, GASC1 inh -1 and IDH1 mut inh -5.
`C[C@@H]1CCCCO[C@H](CN(C)Cc2ccncc2)[C@H](C)CN([C@@H](C)CO)C(=O)c2cc(NC(=O)Nc3cccc4ccccc34)ccc2O1` gave T cruzi growth-1 74, GASC1 inh -1 and IDH1 mut inh 0.
C[C@@H]1CN([C@@H](C)CO)C(=O)c2cc(C#CCC3CCCC3)cnc2O[C@H]1CN(C)Cc1ccccn1 was read as T cruzi growth-1 110*, GASC1 inh 8, IDH1 mut inh 0, T cruzi growth-2 105*, T cruzi growth-3 47, NIH3T3 tox 2 and 3T3 cytotox 2 104*.
Screening CN(C)C(=O)c1ccc(-c2ccc3c(c2)[C@@H]2[C@@H](CCN2C(=O)c2ccccn2)[C@@H](CO)N3)cc1 returned T cruzi growth-1 76 and GASC1 inh 2.
For Cc1cccc(S(=O)(=O)N2CCCCN3[C@H](CO)[C@H](c4ccc(C#CC(C)C)cc4)[C@H]3C2)c1 the results were T cruzi growth-1 69 and GASC1 inh 0.
For Cc1ccc(-c2nn(C)c(=O)c3ccccc23)cc1S(=O)(=O)N1CCN(CCO)CC1 the results were IDH1 mut inh 0.
Screening C[C@@H]1CN([C@@H](C)CO)S(=O)(=O)c2ccc(C#Cc3ccccc3)cc2O[C@H]1CN(C)C(=O)Cc1ccccn1 returned T cruzi growth-1 72, GASC1 inh -4 and IDH1 mut inh -2.
For C[C@@H]1CN([C@H](C)CO)C(=O)c2cc(NC(=O)Nc3cccc4ccccc34)ccc2O[C@H]1CN(C)Cc1ccc(Oc2ccccc2)cc1 the results were T cruzi growth-1 112*, GASC1 inh 0, IDH1 mut inh 2, T cruzi growth-2 107*, T cruzi growth-3 94, NIH3T3 tox 27 and 3T3 cytotox 2 16.
For Cc1ccccc1S(=O)(=O)N(C)C[C@H]1OCc2ccccc2-c2ccccc2C(=O)N([C@@H](C)CO)C[C@H]1C the results were T cruzi growth-1 92, GASC1 inh 1 and IDH1 mut inh -4.
Screening O=C(Nc1ccccc1)N1CCCCN2[C@H](C1)[C@@H](c1ccc(Br)cc1)[C@@H]2CO returned T cruzi growth-1 53 and GASC1 inh 0.
Screening C[C@@H]1CCCCO[C@@H](CN(C)Cc2ccccc2)[C@H](C)CN([C@H](C)CO)C(=O)c2cc(NC(=O)NC3CCCCC3)ccc2O1 returned T cruzi growth-1 inconclusive, GASC1 inh -3, T cruzi growth-2 107*, T cruzi growth-3 63, NIH3T3 tox 3 and 3T3 cytotox 2 100*.
`O=C(C1CCC1)N1CCCCN2[C@H](CO)[C@@H](c3ccc(C#CC4CCCC4)cc3)[C@@H]2C1` gave T cruzi growth-1 94.
Cc1ccc(S(=O)(=O)Nc2ccc3c(c2)C(=O)N([C@H](C)CO)C[C@H](C)[C@@H](CN(C)S(=O)(=O)c2ccc(F)cc2)OCCCC[C@@H](C)O3)cc1 was read as GASC1 inh -1 and IDH1 mut inh 0.

Compound activity (PubChem)
